In ChEMBL document CHEMBL2157980, “Discovery of SCH 900229, a Potent Presenilin 1 Selective γ-Secretase Inhibitor for the Treatment of Alzheimer's Disease” (ACS Med Chem Lett, 2012):

Legend:
Presenilin-1 [1] = target: T1, Presenilin-1 (Homo sapiens, UniProt P49768); assay: Inhibition of PS1 gamma-secretase assessed as reduction of amyloid beta-40 production by membrane based assay
In short: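 Aβ40 production was measured in a membrane-based assay. IC50 was the average of at least two measurements, with standard deviation 20%.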

[2] = Selectivity ratio of IC50 for PS2 gamma-secretase to IC50 for PS1 gamma-secretase
In short: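 Inhibitors were tested against reconstituted γ-secretase complexes containing PS1 or PS2. The result is expressed as the PS2/PS1 ratio of IC50 values.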

Mus musculus [3] = assay: Antialzheimer activity in B6C3F1 mouse assessed as reduction of amyloid beta-40 level in cortex at 30 mg/kg, po after 3 hrs; format: functional; design: scale not given: the % may be the effect or the level left
In short: (§1)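 B6C3F1 mice were dosed orally at 10 or 30 mg/kg. Aβ40 in plasma and cortex was measured 3 h after dosing and expressed as % change, with lowering shown as negative.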

Presenilin-1 [4] = target: T1, Presenilin-1; assay: Inhibition of PS1 gamma-secretase expressed in HEK cells harboring Awe-Lon gene assessed as reduction of amyloid beta-40 production; format: cell-based, HEK293
In short: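 Cell-based Aβ40 production assay in HEK293 cells carrying APP Awe-Lon. IC50 was the average of at least two determinations, with standard deviation 20%.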

Presenilin-2 = Presenilin-2 (Homo sapiens, UniProt P49810); assay: Inhibition of PS2 gamma-secretase expressed in HEK cells harboring Awe-Lon gene assessed as reduction of amyloid beta-42 production; format: cell-based, HEK293
Sequence of Presenilin-2 (P49810 1-297 limits assumed): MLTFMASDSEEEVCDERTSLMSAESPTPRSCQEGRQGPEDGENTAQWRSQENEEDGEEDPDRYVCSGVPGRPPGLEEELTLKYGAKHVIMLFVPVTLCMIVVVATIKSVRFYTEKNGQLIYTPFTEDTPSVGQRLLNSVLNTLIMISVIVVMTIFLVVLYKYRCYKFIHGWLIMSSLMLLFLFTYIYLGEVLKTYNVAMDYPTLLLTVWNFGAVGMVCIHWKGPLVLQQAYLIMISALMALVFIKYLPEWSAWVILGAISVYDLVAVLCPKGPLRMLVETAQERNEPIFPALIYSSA
Sequence of Presenilin-2 (P49810 298-448 limits assumed): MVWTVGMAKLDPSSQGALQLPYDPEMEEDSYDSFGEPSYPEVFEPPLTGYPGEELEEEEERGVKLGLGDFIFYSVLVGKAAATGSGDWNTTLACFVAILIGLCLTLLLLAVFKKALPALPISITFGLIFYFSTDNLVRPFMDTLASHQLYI

Mus musculus [5] = assay: Antialzheimer activity in B6C3F1 mouse assessed as reduction of amyloid beta-40 level in plasma at 30 mg/kg, po after 3 hrs; format: functional; design: scale not given: the % may be the effect or the level left; in short: as §1
Mus musculus [6] = assay: Antialzheimer activity in transgenic CRND8 mouse assessed as increase of amyloid beta-40 level in plasma at 30 mg/kg, po after 3 hrs; format: functional
In short: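 CRND8 mice were dosed orally at 30 mg/kg. Aβ40 in plasma and cortex was measured 3 h post-dose and reported as % change, negative for lowering and positive for increase.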

| SMILES | IC50 (Presenilin-1 [1]) [nM] | Ratio IC50 [2] | Activity (Mus musculus [3]) [%] | IC50 (Presenilin-1 [4]) [nM] | IC50 (Presenilin-2) [nM] | Activity (Mus musculus [5]) [%] | Activity (Mus musculus [6]) [%] |
| --- | --- | --- | --- | --- | --- | --- | --- |
| O=S(=O)(c1ccc(Cl)cc1)[C@]12CCO[C@H](CCO)[C@H]1COc1c(F)ccc(F)c12 | 320 | – | – | – | – | – | – |
| CCS(=O)(=O)CC[C@@H]1OCC[C@@]2(S(=O)(=O)c3ccc(Cl)cc3)c3c(F)ccc(F)c3OC[C@@H]12 | 3 | 26 | 79 | 5 | 2 | 60 | – |
| N#CCC[C@@H]1OCC[C@@]2(S(=O)(=O)c3ccc(Cl)cc3)c3c(F)ccc(F)c3OC[C@@H]12 (racemic) | 22 | 6 | – | 37 | 16 | – | 18 |
| CS(=O)(=O)CC[C@H]1OCC[C@]2(S(=O)(=O)c3ccc(Cl)cc3)c3c(F)ccc(F)c3OC[C@H]12 | 377 | – | – | – | – | – | – |
| O=S(=O)(c1ccc(Cl)cc1)[C@@]12CCO[C@@H](CCO)[C@@H]1COc1c(F)ccc(F)c12 | 20 | – | – | 18 | 8 | – | – |
| CCNC(=O)OCC[C@@H]1OCC[C@@]2(S(=O)(=O)c3ccc(Cl)cc3)c3c(F)ccc(F)c3OC[C@@H]12 (racemic) | 24 | – | – | 48 | 20 | – | – |
